In ChEMBL document CHEMBL4513216, “Probing the Open Global Health Chemical Diversity Library for Multistage-Active Starting Points for Next-Generation Antimalarials” (ACS Infect Dis, 2020):

Assay: Toxicity liver stage against HepG2, at 10uM
Type: cell-based
Design: test concentration 10 uM, cell line HepG2-A16-CD81EGFP
Conditions: human, HepG2-A16-CD81EGFP cells; read-out: INHIBITION
In short: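 Uninfected HepG2-A16-CD81EGFP cells, 3 × 10^3 per well, 1536-well, plated on prespotted compound at 10 μM final, parasite-free screening media added to match infected plates; puromycin 10 μM positive, DMSO 0.5% negative; run in parallel with 48 h PbLuc assay at 37 °C, 5% CO2; viability by CellTiter-Glo luminescence, normalized to controls.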

Structure (SMILES)	cytotoxicity at 10 µM [%]
CN(Cc1cnn(C)c1)C1CCN(c2cccc(-c3cscn3)c2)CC1	-0.724
OCC1CCN(c2ccc(NCc3ccsc3)nc2)CC1	8.94
CC(C)c1nc(-c2cc(C(=O)N3CCN(C)CC3)c3ccccn23)cs1	5.77
CN(C)S(=O)(=O)N1CC[C@]2(O)CCN(c3cc(C#N)ccn3)C[C@@H]2C1	12.3
Cc1nn(C)c(Cl)c1C1CCCN1C(=O)c1ccnn1C (configuration not stated)	-4.87
Cn1cc(CCCNC(=O)NC2CCN(c3ccccc3)C2=O)cn1 (configuration not stated)	6.75
CS(=O)(=O)CC1(CNc2c(C#N)cnc3ccc(Cl)cc23)CC1	8.62
CC(=O)c1cccc(NC(=O)CN2CCCCC2C)c1 (configuration not stated)	-0.684
OC1(CNCCc2csc(-c3ccncc3)n2)CCCNC1 (configuration not stated)	-13.2
O=C(CCc1nccs1)N1CCCC(N2CCNC2=O)C1 (configuration not stated)	-18.3
CC(C)N1C[C@@H]2OCC(=O)N(Cc3ccccc3)[C@@H]2C1	10.5
CCc1cc(N2CCC(Nc3ccc4nnc(C)n4n3)CC2)ncn1	4.69
Cc1cc(C)nc(C2CCN(C3CCCCC3)C2)n1 (configuration not stated)	7.33
O=C(Nc1cnn(-c2ccccc2Cl)c1)N[C@@H]1C=C[C@H](CO)C1	0.836
Cc1noc(C)c1CN(C)Cc1cnc(N2CCOCC2)nc1	-2.28
CCOC(=O)C1CCCN(c2nccc(-n3nc(C)cc3C)n2)C1 (configuration not stated)	-11
Cc1ncsc1CCN(C)C(=O)c1ccc(CN2CCCCC2)cc1	-4.38
Cc1cccc(C(C(=O)N(C)Cc2ccon2)N(C)C)c1 (configuration not stated)	5.4
COc1ccc2[nH]c3c(c2c1)CN(c1cc(NCCO)nc(N)n1)CC3	8.75
CN(Cc1ccc(Br)c2cccnc12)S(C)(=O)=O	2.92
COc1cc(OC)cc(C(=O)NCc2nn(C)c3c2COCC3)c1	6.17
Cn1cc(CCNC(=O)NCc2nnc3n2CCC3)cn1	-6.08
COCC(=O)N1CCCCC1c1ccncn1 (configuration not stated)	-27.8

Structure (SMILES)	cytotoxicity at 10 µM [%]
COCCC1COC2(CCN(C(C)=O)CC2)C1 (configuration not stated)	8.19
c1ccc(Cn2cc(CNCC3CCCN3c3cccnn3)cn2)cc1 (configuration not stated)	-4.03
Cc1nccn1-c1cc(CNC(=O)CCNC(=O)C2CCCC2)ccn1	-2.06
Cc1cccc(CC(=O)N2CCOCC2c2c(C)n[nH]c2C)c1 (configuration not stated)	9.18
COC(=O)c1cccc(NC(=O)CN2CCN(S(C)(=O)=O)CC2)c1	11.3
O=C(NC1CCCC1)[C@H]1C[C@H]2OCC[C@H]2N(Cc2ccoc2)C1	-77.3
O=C(NC1CCCN(c2ccccc2Cl)C1)c1c[nH]nn1 (configuration not stated)	-1.58
NCC(=O)N1CCCCC1c1ccc(F)cc1 (configuration not stated)	-43.4
CC(C)NC(=O)N1CC(=O)c2sc(NC3CCCCC3)nc2C1	-7.91
CCOc1cc(NC(=O)N2CCOC3(CCC3)C2)ccc1C	-0.535
COCC(=O)N1CCc2nc(C(=O)Nc3cccnc3)sc2CC1	7.98
COc1cccc(CN(C)C(=O)c2csc(-c3nnc[nH]3)n2)c1	-14.4
CCc1nc(C2CCCN2c2ncc(Br)cn2)no1 (configuration not stated)	-0.36
COc1cccc(COCC(=O)N2CCCC(n3ccnc3C)C2)c1 (configuration not stated)	-7.77
CC1c2ncc(Cn3cncn3)n2CCN1C(=O)c1cscn1 (configuration not stated)	-17.5
Cc1cc(C)n(CC(C)CNC(=O)CCc2ccco2)n1 (configuration not stated)	-1.05
NC(=O)N1CCc2cc(C(=O)O)c(-c3ccsc3)nc2CC1	18.3
CNC(=O)COC1COC2(CCN(c3ncccn3)CC2)C1 (configuration not stated)	-3.4
CC(C)C1CCCN1CC(=O)NCc1ccc(OCC(N)=O)cc1 (configuration not stated)	7.01
O=S(=O)(C1CC1)N1CCC2(CC1)COC(COc1ccccn1)C2 (configuration not stated)	3.35
CC(C)SCC(=O)N1Cc2cnc(-c3ccccc3)nc2C1	1.2
CCc1n[nH]c(C2CN(C(=O)c3ccnc(C)n3)CCO2)n1 (configuration not stated)	-7.06
CC(C)CCNC(=O)c1ccc(-c2ccco2)[nH]c1=O	-9.62

Structure (SMILES)	cytotoxicity at 10 µM [%]
CN(C)C(=O)CC1CCOc2ccccc21 (configuration not stated)	4.17
COc1ccccc1OCCNC(=O)NCc1nc(C)no1	6.67
CC(=O)NCC(=O)N1CCN(CCN(C)C)c2ncccc2C1	-104
CCOCCC(=O)Nc1cccc(Cl)c1C(N)=O	-8.59
Cc1nc(-c2ccccc2)n(CC(=O)NC2CCCCC2)n1	-1.16
Clc1ccc2nncc(N3CCCCC3)c2c1	-4.34
COc1ccccc1COCC(O)CN(C)Cc1cccc(Cl)c1 (configuration not stated)	-1.28
COc1ccccc1C1CCN(C(=O)c2ncccc2OC(C)C)C1 (configuration not stated)	-0.67
CCOC(=O)C1CN(S(C)(=O)=O)Cc2ncn(CC)c21 (configuration not stated)	6.74
CC(C)(NS(C)(=O)=O)c1nc(-c2ccncc2)no1	12.9
CCNC(=O)[C@@H]1C[C@H](N)CN1C(=O)c1c[nH]c2ccccc12	-8.34
CSCCC(=O)N1CCN(CC(C)(C)O)CC1	-5.85
CC(C)(C)C(=O)NCCC(=O)Nc1cc(C#N)cn1C(C)(C)C	2.02
CCCc1nncn1-c1cc(OC)ccc1OC	7.93
COc1ccc(C(C)NC(=O)Cn2ccc(=O)n(C)c2=O)cc1F (configuration not stated)	-3.17
N#Cc1ccc(OCCNCCn2cccn2)cc1	-4.11
CCOC1CCN(C(=O)c2ccc(-c3cccc(C)c3)[nH]c2=O)CC1	3.08
Cn1cccc1C(=O)NCc1cnc2n1CCN(CC1CC1)C2	11.8
CCc1nc(N)nc(N2CCCC3(CCOCC3)C2)c1C	-123
CN(C)c1nccc(N2CCO[C@H]3CN(Cc4nccn4C)C[C@H]32)n1	-123
Cc1noc(C(C)C)c1C(=O)NS(=O)(=O)c1cccnc1	0.345
Cc1ccc2c(c1)OC(C)CN2C(=O)CCc1cccnc1 (configuration not stated)	-52.8
COc1cccc(NC(=O)CNc2ccc(C(=O)N(C)C)c(Cl)c2)c1	6.91

Structure (SMILES)	cytotoxicity at 10 µM [%]
CC1CCN(C)c2ccccc2N1C(=O)c1ccc(=O)n(C)n1 (configuration not stated)	1.53
CCCn1c(C)c(CC(=O)NC(C)CO)c2c1CC(C)(C)CC2=O (configuration not stated)	-10.5
COCCN1C[C@@H]2CCCO[C@@H]2[C@H](NC(=O)c2cnccn2)C1	0.766
CS(=O)(=O)NC1CCN(CCOCc2ccccc2)CC1	2.84
O=C(c1cc(Cn2ccc3ccccc32)[nH]n1)N1CCOCC1	-1.01
O=C(NCCN1CCOC1=O)c1cnc(-c2cccnc2)nc1	0.611
CC(C)Oc1ncccc1CNC(=O)N1CCC1c1ccccc1 (configuration not stated)	-4.92
c1csc(-c2nc(CN3CCOC(Cn4cncn4)C3)cs2)c1 (configuration not stated)	-3.91
CCC(CNC(=O)CCn1cncn1)N1CCc2ccccc2C1 (configuration not stated)	-137
CC(=O)c1ccc(N2CCN(C(=O)c3cnn4c3OCCC4)CC2)cc1	8.44
COc1cccc(C(=O)N2CCC3(CCC(=O)N(C(C)C)C3)CC2)c1C	-3.21
CCCOCC1CCN(C(=O)Cn2cccc(OC)c2=O)C1 (configuration not stated)	5.88
O=S(=O)(NCc1ccccc1Cn1cncn1)N1CCCCCC1	0.512
CS(=O)(=O)Cc1ccc(CNC(=O)N2CCC(C(N)=O)C2)cc1 (configuration not stated)	-6.43
CCN(CC)S(=O)(=O)N1CCc2nc(C3CCNCC3)ncc2C1	-5.66
CCNC(=O)CN(CC)C(=O)c1cccc(Nc2cnn(C)c2)c1	7.68
Cn1ccnc1CN1CCN(Cc2ccc(C#N)cc2)CC1	-10.3
COCCN1C[C@@H](c2ccccc2)[C@@]2(CCN(CC(=O)N(C)C)C2=O)C1	3.11
O=C(NCc1ccco1)[C@@]12CCO[C@@H]1CCN(CC1CCOCC1)C2	6.06
CN(Cc1ccc2c(c1)OCO2)Cc1nc2c(cnn2C)c(=O)[nH]1	-3.63
Cc1ccc(CCNC(=O)N2CCCC(Cc3nccn3C)C2)cn1 (configuration not stated)	-9.26
COCCN1CCN(c2ccc3ccc(C(=O)NC4CC4)cn23)CC1	-4.37
Cc1cc(C)c(C(=O)NCCNc2ncnc3ccccc23)c(=O)[nH]1	21

Structure (SMILES)	cytotoxicity at 10 µM [%]
CN(CCCc1ccccc1)C(=O)c1ccccc1NCC(=O)O	-6.96
CC(c1ccc(Cl)cc1)N1CCN(CCCS(C)(=O)=O)CC1 (configuration not stated)	-8.73
CN(C)C1(CNC(=O)C2CCCN2Cc2ccc(F)cc2)CCOCC1 (configuration not stated)	3.25
C[C@@H]1CN(C2CCN(c3ccccc3)CC2)CC[C@@]1(O)C1CCOCC1	-10.6
O=C(Cn1cccc2cc(-c3ccc(F)cc3)nc1-2)N1CCC(O)CC1	-7.74
CCc1cc(NC(C)(C)C)nc(N2CCOCC2)n1	0.393
COC(=O)C(C)Sc1nnnn1C1CCOCC1 (configuration not stated)	-10.5
CC(C)CN1CC(O)CN(C(=O)c2cccc(C(F)(F)F)c2)CC1=O (configuration not stated)	-7.08
CC(C)CCOc1ccc(C(C)NC(=O)Cn2cccnc2=O)cc1 (configuration not stated)	-4.24
CCCN1CCCC(O)(c2nc(C)c(COc3ccccc3)s2)CC1 (configuration not stated)	2.27
CSc1ccc(CN(CCO)C(=O)CCc2ccc(O)cc2)cc1	-0.711
CCOC(=O)CNC(=O)NCc1cc(C)n(-c2ccc(OC)cc2)c1C	8.27
CC(C)Oc1ccc(C(O)CNCc2ccccc2C(F)(F)F)cc1 (configuration not stated)	-1.71
CC(C)c1cc(NC(=O)CN2CCCC2c2noc(C(C)C)n2)on1 (configuration not stated)	-3.84
COCCN(Cc1cnn(C)c1)C(=O)C1CCC(=O)N(C2CCCC2)C1 (configuration not stated)	6.11
c1ccc(CCCN2CCCC2Cn2cncn2)cc1 (configuration not stated)	-0.121
Cc1cnn(CC2CN(CCc3ccncc3)CCO2)c1 (configuration not stated)	-13.6
CCc1ccccc1-n1cc(O)c(C(=O)N2CCCCC2)n1	0.495
Cn1c(SCC(=O)NC(C)(C#N)C2CC2)nc2ccccc21 (configuration not stated)	-2.15
Cc1ccc(CCNC(=O)NC2CCN(CC(F)(F)F)C2=O)cn1 (configuration not stated)	4.75
